Compound activity (PubChem)
GSIS activator = primary screen for activators of insulin secretion dependent on glucose, INS-1E cells, GLuc reporter luminescence; INS-1E GLuc reporter insulin secretion, 2-3 h; activation, % at 16.6 µM; 370,000 compounds, 0.61% hits; AID 743287;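 active = lowest replicate activation of at least 40%, so every replicate reaches that level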;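 note: 0% = median of neutral control wells and 100% = median of IBMX positive control wells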
PAX8 reporter = lowers PAX8-driven luciferase in RMG-I cells; inhibition, % at 12.6 µM; RMG-I TPO-luciferase reporter, SteadyGlo, 24 h; 360,000 compounds, 1.2% hits;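 active = mean replicate inhibition at least 60% with every replicate also reaching 60%; inconclusive = only one of the two criteria is met; inactive = mean below 60% and not all replicates reaching 60%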;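 note: luciferase light reporting Pax8 driven TPO promoter activity; plate controls were median of neutral control wells for no effect and mitoxantrone controls for full effect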
EWS-Fli inh = EWS/Fli transcriptional activity inhibition; 350,000 compounds, 0.67% hits; AID 651661; A673 NR0B1-luciferase reporter, viability-normalised; inhibition, % at 12.6 µM;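 active = mean inhibition of at least 50% after viability correction, with every replicate also passing that limit; inconclusive = mean reaches 50% but only one of two replicates passes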;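 note: firefly luciferase signal divided by Alamar Blue viability fluorescence both relative to DMSO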
MLL AF4-AF9 inh = inhibitors of human MLL-AF4/AF9 interaction; inhibition, % at 10 µM; AlphaScreen, biotin-AF4 peptide binding to FLAG-AF9; 350,000 compounds, 0.47% hits;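 active = every replicate reaching a set inhibition limit, whatever the replicate mean, cut at about 25% in these data; inconclusive = mean inhibition reaches that limit but some replicates miss it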;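 note: 0% = plate neutral control median and 100% = total signal loss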
Target sequence (P42568 whole entry, looked up): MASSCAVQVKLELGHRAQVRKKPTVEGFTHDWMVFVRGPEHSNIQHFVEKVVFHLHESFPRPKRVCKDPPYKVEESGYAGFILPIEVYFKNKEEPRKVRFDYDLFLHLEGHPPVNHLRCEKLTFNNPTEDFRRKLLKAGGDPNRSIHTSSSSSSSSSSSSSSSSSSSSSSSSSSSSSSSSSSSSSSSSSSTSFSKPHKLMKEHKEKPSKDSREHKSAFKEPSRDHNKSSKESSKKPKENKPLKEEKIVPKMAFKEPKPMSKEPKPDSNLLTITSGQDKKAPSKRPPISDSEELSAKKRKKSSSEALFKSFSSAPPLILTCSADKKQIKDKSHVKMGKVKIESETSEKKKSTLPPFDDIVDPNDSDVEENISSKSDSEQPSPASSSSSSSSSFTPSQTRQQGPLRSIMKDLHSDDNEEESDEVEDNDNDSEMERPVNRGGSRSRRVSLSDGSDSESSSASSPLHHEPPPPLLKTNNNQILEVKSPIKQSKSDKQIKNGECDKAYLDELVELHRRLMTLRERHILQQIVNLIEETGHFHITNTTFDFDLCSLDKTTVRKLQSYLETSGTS
PGC1a acetyl inh = modulators of PGC1a acetylation | inhibition, % at 15.6 µM | 350,000 compounds, 0.17% hits | AID 651687 | U2OS PGC1a acetylation, AlphaScreen anti-acetyl-lysine; with virally co-expressed GCN5 acetyltransferase;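 active = every replicate shows inhibition of at least 40%; inconclusive = mean inhibition at least 40% but some replicate below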;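 note: 0% = neutral control wells and 100% = positive control wells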
XiGFP reactiv = reactivates the inactive X chromosome in mouse fibroblasts; XiGFP mouse fibroblasts, % GFP-positive cells imaging, 3 d; cells co-treated with 5-aza-dC sensitizer; scaled so ellipticine positive control = 100%; activation, % at 7.58 µM; 360,000 compounds, 0.055% hits; AID 743238;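 active = mean normalized replicate activation at least 10% and every replicate at or above 10%; inconclusive = only one of the two criteria met; inactive = mean below 10% and not all replicates reach 10%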;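 note: 0% = median of on-plate neutral control wells and 100% = ellipticine 6 µM median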
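Material: SV40-immortalized XiGFP fibroblast cells, line 68-5-11 | Buffer or medium: DMEM containing 5-aza-dC | Dosing: One concentration, pinned | Times: 3 d treatment, 15 min room-temperature fixation | Controls: Ellipticine 6 µM positive control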
DNA binder FP = small molecule DNA binding by fluorescence polarization; AC35, µM (titrated, usually from 68 µM), without a hit: at the highest dose activity change, negative = DNA binding; shares compounds with EWS-Fli inh; salmon sperm DNA acridine orange fluorescence polarization; 640 compounds, 2% hits;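 active = fitted curve reaches a 35% signal fall AC35 below twice the sample's top valid tested dose, actives reach about 48 µM in these data; inactive = the rest, including activity in the rising direction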;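 note: lower polarization ratio signals compound binding to DNA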
* marks the source's active call; other numbers are inactive results; u = inconclusive; x = no result shown; ! = repeats disagree; [ ] = dose if it differs, or a comment. Rows were chosen to be rich in hits. Some 2.1% of all compounds tested hit in one or more screens of this group.

SMILES	GSIS activator	PAX8 reporter	EWS-Fli inh	MLL AF4-AF9 inh	PGC1a acetyl inh	XiGFP reactiv	DNA binder FP
CCOc1cc(C(=O)O/N=C(\N)c2ccccn2)cc(OCC)c1OCC	15	-3	-11	-1	x	0	x
Clc1ccc2[nH]c(-c3ccccc3)cc2c1	x	x	x	x	-7	x	x
COc1cc(C2c3cc4c(cc3OC(NCc3ccccc3)C2C)OCO4)cc(OC)c1OC (centres undefined)	21	u	u	0	x	3	x
COC(=O)C[C@@H]1CC[C@@H]2[C@@H](COc3ccc(NC(=O)Nc4cccc(F)c4)cc3C(=O)N2C)O1	-20	1	69*	1	1	0	-10%
COCc1cc(C)nc2sc(C(=O)NCCO)c(-n3cccc3)c12	-1	-10	61*	-12	x	0	-14%
COc1ccc(S(=O)(=O)N2CC[C@@H]3[C@H](CO)Nc4ccc(-c5ccc(C#N)cc5)cc4[C@@H]32)cc1	15	51	57*	-4	-3	0	5%
Cc1cccc(N2CCN(C3C(=O)Nc4ccccc4-n4nnnc43)CC2)c1C (centres undefined)	-34	31	54*	x	x	0	5%
COc1ccc(CCN(C)C(=O)COc2ccc(C(=O)c3ccccc3)cc2)cc1OC	7	1	-5	2	6	0	x
CC(C)CN(C(=O)CN1CCOCC1)c1c(N)n(CC(C)C)c(=O)[nH]c1=O	5	9	61*	2	12	0	-12%
CC1(C)N=C(N)N=C(N)N1c1ccccc1	x	x	x	x	-4	x	x
COC(=O)c1cc(S(=O)(=O)N2CCOCC2)c(Cl)cc1N1CCOCC1	x	x	x	x	7	x	x
COc1ccc(N=C2C(=O)Nc3ccc(C)c(Br)c32)cc1	-8	0	70*	-3	0	0	-8%
C[C@@H]1CC=CC[C@@H](c2cccc(Cl)c2)NC(=O)[C@H](C)N(C)C(=O)c2ccccc2O1 (mixture of isomers)	-19	x	x	x	x	0	x
COC(=O)C[C@@H]1CC[C@@H]2[C@H](COc3ccc(NC(=O)c4cc(C)on4)cc3C(=O)N2C)O1	-2	24	60*	-1	4	0	-15%
N=c1ccn2c(n1)O[C@H]1[C@H](O)[C@@H](CO)O[C@H]12	13	49	53*	-3	x	0	-18%
O=c1c2ccccc2oc2ccc(C#CC3(O)CCCCC3)cc12	-1	-17	61*	-16	3	0	-9%
COC(=O)C[C@@H]1CC[C@@H]2[C@@H](COc3ccc(NC(=O)Cc4cccs4)cc3C(=O)N2C)O1	-4	6	65*	2	x	0	-20%
C[C@@H]1CN([C@H](C)CO)S(=O)(=O)c2ccc(C#Cc3ccncc3)cc2O[C@@H]1CN(C)C(=O)C1CCCCC1	-20	46	-1	1	23	-1	x
COCC(=O)N(C)C[C@H]1Oc2ncc(C#CC3(O)CCCC3)cc2C(=O)N([C@@H](C)CO)C[C@H]1C	-2	x	3	-2	3	0	x
Cc1ccc(S(=O)(=O)N2CCOCC2)cc1NC(=O)CN1CCN(c2ccc(O)cc2)CC1	-17	-20	3	4	x	0	x
O=C(Nc1ccc(F)cc1)N1CCCCN2[C@@H](CO)[C@H](c3ccc(C4=CCCCC4)cc3)[C@@H]2C1	-24	54	52*	12	-1	0	0%
COc1cc2c(cc1OC)CN(CCOc1ccc(Br)cc1)CC2	-30	8	3	4	-3	0	x
CN1C(=O)c2cc(NC(=O)C3CCCCC3)ccc2OC[C@H]2O[C@H](CC(=O)NCC3CCCCC3)CC[C@@H]21	-13	11	-3	-3	-11	0	x
CC(=O)c1ccc(N=Nc2ccc(C)cc2)cc1	-12	-81	52*	11	3	0	-14%
Cc1cc(C)cc(C(=O)NC(=S)Nc2ccc(Cc3ccncc3)cc2)c1	56	8	66*	5	-15	0	-4%
SMILES	GSIS activator	PAX8 reporter	EWS-Fli inh	MLL AF4-AF9 inh	PGC1a acetyl inh	XiGFP reactiv	DNA binder FP
CCS(=O)(=O)N1Cc2ccccc2CC1C(=O)Nc1nnc(SCc2ccc(C#N)cc2)s1 (centres undefined)	2	-11	66*	-1	x	0	-1%
Cc1cc2nc(/C=C/c3nc4cc(C)c(C)cc4[nH]3)[nH]c2cc1C	-9	7	22	-5	-5	0	x
CC1(C)N=C(N)N=C(N)N1c1ccc(CCCCc2ccccc2)cc1	-28	68*	57*	15	x	0	-4%
COc1ccc(OC)c(-c2cc(C(F)(F)F)c3c(n2)sc2c(O)cc(=O)[nH]c23)c1	5	-3	89*	-4	x	0	-9%
C[C@@H]1CN([C@@H](C)CO)S(=O)(=O)c2ccc(-c3ccccc3)cc2O[C@H]1CN(C)C(=O)C1CC1	-13	x	-1	x	0	-1	x
C[C@H]1CN([C@@H](C)CO)C(=O)c2cc(NC(=O)C3CCCCC3)ccc2O[C@H]1CN(C)Cc1ccc(C(=O)Nc2ccccc2N)cc1	-12	x	52*	0	-6	2	-7%
C[C@H](CO)N1C[C@H](C)[C@H](CN(C)Cc2ccc(C(F)(F)F)cc2)Oc2c(NS(=O)(=O)c3ccc(Cl)cc3)cccc2C1=O	-21	x	60*	3	-3	3	10%
COc1cccc(NC(=O)N[C@@H]2C=C[C@@H](CC(=O)N3CCCCC3)O[C@H]2CO)c1	15	2	-4	-2	3	0	x
CCCC(=O)NC(c1ccco1)c1cc([N+](=O)[O-])c2cccnc2c1O (centres undefined)	-14	14	20	-15	1	0	x
O=[N+]([O-])c1ccc2nc(NCCCO)nc(-c3ccccc3)c2c1	22	21	x	x	x	0	x
CCCCN=C(NNc1ccc(Br)cc1)C(=O)OCC	1	-2	79*	1	x	0	-9%
C(=C\c1ccc(C2[C@H]3CNC[C@@H]2N3Cc2ccccn2)cc1)/c1ccccc1 (some centres undefined)	0	8	59*!	u	9	0	-10%
Cc1ccc(S(=O)(=O)N(C)C[C@@H]2Oc3ccc(NC(=O)CCCCCC(=O)Nc4ccccc4N)cc3CC(=O)N([C@@H](C)CO)C[C@@H]2C)cc1	11	20	56*	2	-9	0	-3%[56 µM]
CC(C)(C)C(=O)Cn1ncc(Cl)c(Cl)c1=O	-16	57	75*	-3	x	0	-4%
COc1ccc(S(=O)(=O)N=Nc2c(O)[nH]c3ccccc23)cc1	6	14	53*	-2	x	0	-7%
CC(C)NC(=O)Nc1ccc2c(c1)C(=O)N(C)C[C@H](C)[C@@H](CN(C)C(=O)NC(C)C)O2	12	x	x	x	x	0	x
Cc1ccc(Cl)cc1NC(=O)Cn1cc(C(F)(F)F)cc(Cl)c1=O	11	9	76*	-4	2	0	4%
